Reference: ChEMBL document CHEMBL4808168, “The Discovery of Two Novel Classes of 5,5-Bicyclic Nucleoside-Derived PRMT5 Inhibitors for the Treatment of Cancer” (J Med Chem, 2021)
≈ marks a conversion by molar mass, not a printed value.

What was measured:
[1] = Plasma clearance in rat; assay type: ADME
[2] = Unbound clearance in rat; assay type: ADME; conditions: in vivo
[3] = Solubility of the compound in FaSSIF at pH 7 at 200 uM incubated for 24 hrs by UV-vis detection based HPLC analysis; assay type: physicochemical
[4] = Solubility of the compound in […] at pH 2 at 200 uM incubated for 24 hrs by UV-vis detection based HPLC analysis; assay type: physicochemical
Procedure, shortened: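 10 mM DMSO stock added to 10 mM potassium phosphate buffer at pH 2 or pH 7, or FaSSIF pH 6.5, to 200 μM total; 24 h equilibration, filtration, then reverse-phase HPLC with UV–vis detection.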

[5] = tested on: Z-138; experiment: Antiproliferative activity against human Z138 cells incubated for 10 days by cell titer-glo assay; assay type: functional, cell-based; conditions: Z-138, 240 h
[6] = Oral bioavailability in rat; assay type: ADME, organism-based; conditions: in vivo
[7] = Unbound volume of distribution in rat; assay type: ADME; conditions: in vivo
[8] = biological target: Protein arginine N-methyltransferase 5 (Homo sapiens, UniProt O14744); experiment: Inhibition of PRMT5 (unknown origin) assessed as inhibition of symmetric dimethylation of arginine incubated for 3 days by fluorescence based cellular target engagement assay
Sequence of Protein arginine N-methyltransferase 5 (O14744 whole entry): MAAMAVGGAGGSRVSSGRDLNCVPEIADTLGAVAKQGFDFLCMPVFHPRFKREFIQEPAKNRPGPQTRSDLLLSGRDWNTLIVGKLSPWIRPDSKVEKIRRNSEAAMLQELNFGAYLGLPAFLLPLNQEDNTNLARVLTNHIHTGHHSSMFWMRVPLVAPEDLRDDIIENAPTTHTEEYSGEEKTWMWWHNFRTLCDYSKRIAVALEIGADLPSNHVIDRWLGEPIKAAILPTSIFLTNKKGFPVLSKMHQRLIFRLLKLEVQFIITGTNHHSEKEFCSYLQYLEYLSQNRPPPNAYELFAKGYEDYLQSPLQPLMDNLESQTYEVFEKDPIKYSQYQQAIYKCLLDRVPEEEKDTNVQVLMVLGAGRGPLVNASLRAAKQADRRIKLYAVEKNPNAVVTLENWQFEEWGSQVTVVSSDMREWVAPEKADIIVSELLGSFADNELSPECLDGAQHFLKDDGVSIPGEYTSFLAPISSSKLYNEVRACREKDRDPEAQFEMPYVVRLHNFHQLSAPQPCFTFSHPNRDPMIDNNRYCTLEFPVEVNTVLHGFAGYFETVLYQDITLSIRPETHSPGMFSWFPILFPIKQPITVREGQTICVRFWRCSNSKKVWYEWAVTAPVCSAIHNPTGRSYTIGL
Procedure, shortened: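 MCF-7 cells (4000/well, collagen-coated plates) in EMEM with 0.01 mg/mL insulin and 10% FBS; 10-point 1:3 titration from 10,000 nM; 3 days at 37 °C/5% CO2; fixed, permeabilized, anti-SDMA antibody, then Alexa488 anti-rabbit IgG plus Hoechst; nuclear fluorescence by high-content imaging versus DMSO; EC50 by four-parameter robust fit.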

[9] = MRT in rat; assay type: ADME; conditions: in vivo

Row | SMILES | clearance [1] | CL free [2] | solubility at 24 h, 200 µM [3] | solubility at 24 h, 200 µM [4] | EC50 [5] | bioavailability [6] | Vdu [7] | EC50 [8] | MRT [9]
1 | Nc1nc2cc(C[C@@H]3CC[C@@]4(O)[C@@H]3C[C@@H](n3ccc5c(N)ncnc53)[C@@H]4O)ccc2cc1Br | 15 mL/min/kg | 1559 mL/min/kg | 20 µM (≈ 10.2 µg/mL) | 147 µM (≈ 74.9 µg/mL) | 6.9 nM | 10% | 136 L/kg | 2.9 nM | 1.6 h
2 | Nc1nc2cc(C[C@@H]3CC[C@@]4(O)[C@@H]3O[C@@H](n3ccc5c(N)ncnc53)[C@@H]4O)ccc2cc1Cl | 46 mL/min/kg | 1045 mL/min/kg | 60 µM (≈ 28 µg/mL) | 159 µM (≈ 74.2 µg/mL) | 3.2 nM | 8% | 79 L/kg | 1.2 nM | 1.3 h
3 | Cc1ncnc2c1ccn2[C@@H]1O[C@@H]2[C@H](Cc3ccc4cc(F)c(N)nc4c3)CC[C@]2(O)[C@H]1O | 32 mL/min/kg | 351 mL/min/kg | 118 µM (≈ 53 µg/mL) | 159 µM (≈ 71.5 µg/mL) | 23 nM | 51% | 20 L/kg | 14 nM | 1 h
4 | Nc1nc2cc(C[C@@H]3CC[C@@]4(O)[C@@H]3O[C@@H](n3ccc5c(C6CC6)ncnc53)[C@@H]4O)ccc2cc1Br | – | – | – | – | 67 nM | – | – | 5.3 nM | –
5 | Cc1nc(N)c2ccn([C@@H]3O[C@@H]4[C@H](Cc5ccc6cc(Br)c(N)nc6c5)CC[C@]4(O)[C@H]3O)c2n1 | 31 mL/min/kg | 1337 mL/min/kg | 21 µM (≈ 11 µg/mL) | 151 µM (≈ 79.3 µg/mL) | 6.4 nM | 11% | 116 L/kg | 3.2 nM | 1.5 h
6 | Nc1nc2cc(C[C@@H]3CC[C@@]4(O)[C@@H]3O[C@@H](n3ccc5c(N)ncnc53)[C@@H]4O)c(F)cc2cc1F | 40 mL/min/kg | 844 mL/min/kg | 110 µM (≈ 51.5 µg/mL) | 156 µM (≈ 73.1 µg/mL) | 20 nM | 30% | 80 L/kg | 2.8 nM | 1.6 h
7 | Nc1nc2cc(C[C@@H]3CC[C@@]4(O)[C@@H]3O[C@@H](n3ccc5c(N)ncnc53)[C@@H]4O)ccc2cc1Br | 25 mL/min/kg | 940 mL/min/kg | 35 µM (≈ 17.9 µg/mL) | 162 µM (≈ 82.8 µg/mL) | 1.7 nM | 10% | 82 L/kg | 1.3 nM | 1.5 h
8 | CNc1ncnc2c1ccn2[C@@H]1O[C@@H]2[C@H](Cc3ccc4cc(Br)c(N)nc4c3)CC[C@]2(O)[C@H]1O | 31 mL/min/kg | 900 mL/min/kg | – | – | 16 nM | 20% | 52 L/kg | 9.9 nM | 1 h
9 | Nc1nc2cc(O[C@H]3CC[C@@]4(O)[C@@H]3O[C@@H](n3ccc5c(N)ncnc53)[C@@H]4O)ccc2cc1Cl | 22 mL/min/kg | 412 mL/min/kg | < 1 µM | 158 µM (≈ 74.1 µg/mL) | 7.5 nM | 2% | 34 L/kg | 1.2 nM | 1.4 h
10 | Cc1cc2ccc(C[C@@H]3CC[C@@]4(O)[C@@H]3O[C@@H](n3ccc5c(N)ncnc53)[C@@H]4O)cc2nc1N | 106 mL/min/kg | 523 mL/min/kg | 137 µM (≈ 61.2 µg/mL) | 151 µM (≈ 67.4 µg/mL) | 0.77 nM | – | 24 L/kg | 3.2 nM | 0.8 h
11 | CNc1ncnc2c1ccn2[C@@H]1O[C@@H]2[C@@H](Oc3ccc4cc(Br)c(N)nc4c3)CC[C@]2(O)[C@H]1O | 12 mL/min/kg | 3143 mL/min/kg | 14 µM (≈ 7.38 µg/mL) | 163 µM (≈ 86 µg/mL) | 23 nM | 68% | 222 L/kg | 5.3 nM | 1.2 h
12 | Nc1nc2cc(O[C@H]3CC[C@@]4(O)[C@@H]3O[C@@H](n3ccc5c(N)ncnc53)[C@@H]4O)ccc2cc1F | 49 mL/min/kg | 289 mL/min/kg | < 1 µM | 158 µM (≈ 71.5 µg/mL) | 27 nM | – | 11 L/kg | 0.9 nM | 0.6 h
13 | Nc1nc2cc(C[C@@H]3CC[C@@]4(O)[C@@H]3O[C@@H](n3ccc5c(N)ncnc53)[C@@H]4O)ccc2cc1F | 18 mL/min/kg | 1029 mL/min/kg | 142 µM (≈ 64 µg/mL) | 163 µM (≈ 73.4 µg/mL) | 8.3 nM | 28% | 111 L/kg | 2.3 nM | 1.3 h
14 | Nc1nc2cc(O[C@@H]3CC[C@@]4(O)[C@@H]3O[C@@H](n3ccc5c(N)ncnc53)[C@@H]4O)ccc2cc1Br | – | – | – | – | > 10 nM | – | – | > 10 nM | –
15 | Cc1ncnc2c1ccn2[C@@H]1C[C@@H]2[C@@H](Cc3ccc4cc(F)c(N)nc4c3)CC[C@]2(O)[C@H]1O | – | – | – | – | 63 nM | – | – | 11 nM | –
16 | Cc1ncnc2c1ccn2[C@@H]1O[C@@H]2[C@H](Cc3ccc4ccc(N)nc4c3)CC[C@]2(O)[C@H]1O | 101 mL/min/kg | 648 mL/min/kg | 164 µM (≈ 70.8 µg/mL) | 181 µM (≈ 78.1 µg/mL) | < 0.5 nM | – | 68 L/kg | 9.9 nM | 1.7 h
17 | Nc1nc2cc(O[C@H]3CC[C@@]4(O)[C@@H]3O[C@@H](n3ccc5cncnc53)[C@@H]4O)ccc2cc1Br | – | – | – | – | 20 nM | – | – | 32 nM | –
18 | Nc1nc2cc(O[C@H]3CC[C@@]4(O)[C@@H]3O[C@@H](n3ccc5c(N)ncnc53)[C@@H]4O)ccc2cc1Br | 49 mL/min/kg | 349 mL/min/kg | < 1 µM | 128 µM (≈ 65.7 µg/mL) | 3.7 nM | 10% | 28 L/kg | 1.2 nM | 1.8 h
19 | Cc1ncnc2c1ccn2[C@@H]1C[C@@H]2[C@H](Cc3ccc4cc(Cl)c(N)nc4c3)CC[C@]2(O)[C@H]1O | 21 mL/min/kg | 424 mL/min/kg | 22 µM (≈ 10.2 µg/mL) | 184 µM (≈ 85.4 µg/mL) | 2.2 nM | 64% | 83 L/kg | 0.87 nM | 1.7 h
20 | Cc1ncnc2c1ccn2[C@@H]1O[C@@H]2[C@@H](Oc3ccc4cc(F)c(N)nc4c3)CC[C@]2(O)[C@H]1O | 16 mL/min/kg | 345 mL/min/kg | 116 µM (≈ 52.4 µg/mL) | 152 µM (≈ 68.6 µg/mL) | 172 nM | – | 30 L/kg | 38 nM | 1.5 h
21 | Cc1ncnc2c1ccn2[C@@H]1C[C@@H]2[C@H](Cc3ccc4cc(Br)c(N)nc4c3)CC[C@]2(O)[C@H]1O | 13 mL/min/kg | 835 mL/min/kg | 14 µM (≈ 7.12 µg/mL) | 199 µM (≈ 101 µg/mL) | 1.6 nM | 74% | 143 L/kg | 1.1 nM | 1.5 h
22 | Cc1ncnc2c1ccn2[C@@H]1O[C@@H]2[C@@H](Oc3ccc4cc(Cl)c(N)nc4c3)CC[C@]2(O)[C@H]1O | 8 mL/min/kg | 710 mL/min/kg | 2 µM (≈ 0.936 µg/mL) | 160 µM (≈ 74.9 µg/mL) | 24 nM | 71% | 59 L/kg | 4 nM | 1.4 h
23 | Cc1ncnc2c1ccn2[C@@H]1O[C@@H]2[C@@H](Cc3ccc4cc(Cl)c(N)nc4c3)CC[C@]2(O)[C@H]1O | – | – | – | – | 26 nM | – | – | 21 nM | –
24 | Nc1nc2cc(C[C@@H]3CC[C@@]4(O)[C@@H]3O[C@@H](n3cc(F)c5c(N)ncnc53)[C@@H]4O)ccc2cc1F | 60 mL/min/kg | 541 mL/min/kg | 114 µM (≈ 53.4 µg/mL) | 158 µM (≈ 74 µg/mL) | 5.6 nM | 24% | 34 L/kg | 4.6 nM | 1 h
25 | Cc1ncnc2c1ccn2[C@@H]1O[C@@H]2[C@H](Cc3ccc4cc(Cl)c(N)nc4c3)CC[C@]2(O)[C@H]1O | 24 mL/min/kg | 667 mL/min/kg | 29 µM (≈ 13.5 µg/mL) | 148 µM (≈ 69 µg/mL) | 6.9 nM | 41% | 43 L/kg | 2.5 nM | 1.1 h
26 | Cc1ncnc2c1ccn2[C@@H]1O[C@@H]2[C@H](Cc3ccc4cc(Br)c(N)nc4c3)CC[C@]2(O)[C@H]1O | 27 mL/min/kg | 2163 mL/min/kg | 21 µM (≈ 10.7 µg/mL) | 186 µM (≈ 94.9 µg/mL) | 1.4 nM | 46% | 148 L/kg | < 0.5 nM | 1.1 h
27 | Nc1nc2cc(C[C@@H]3CC[C@@]4(O)[C@@H]3O[C@@H](n3ccc5c(N)ncnc53)[C@@H]4O)cc(F)c2cc1F | 25 mL/min/kg | 430 mL/min/kg | 83 µM (≈ 38.9 µg/mL) | 171 µM (≈ 80.1 µg/mL) | 5.6 nM | 29% | 54 L/kg | 1.7 nM | 2.1 h
